DNMT1 inh: blocks human DNA methyltransferase DNMT1; DNMT1 molecular beacon, Hinp1I cleavage, fluorescence; inhibition (reported as % activation of signal), % at 10 µM; 360,000 compounds, 0.83% hits; in the data active = inhibition above about 50%
STEP inh: blocks human striatal-enriched tyrosine phosphatase; P54829; recombinant STEP, OMFP fluorogenic substrate, fluorescence; inhibition, % at 20 µM; 360,000 compounds, 0.25% hits; AID 588621;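 active = inhibition at 20 µM, scaled per plate between control wells, above about 37%, limit read from the data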;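 also: 0% = DMSO with enzyme and substrate and 100% = substrate only without enzyme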
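material = STEP tyrosine phosphatase | reagent = fluorogenic phosphatase substrate OMFP at 25 µM final | doses = single compound dose of 20 µM, 1% DMSO final | schedule = 20 min reaction, room temperature, in the dark | measured by = fluorescence, 480/540 nm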
SUMO1 PPI mod: alters human SUMO1 binding to SIM partners; inhibition, % at 20 µM; SUMO1 binding to a labelled peptide, TR-FRET, 1 h; AID 602429; 360,000 compounds, 0.33% hits; P63165; in the data active = inhibition above about 37%
Target sequence (P63165 whole entry, looked up): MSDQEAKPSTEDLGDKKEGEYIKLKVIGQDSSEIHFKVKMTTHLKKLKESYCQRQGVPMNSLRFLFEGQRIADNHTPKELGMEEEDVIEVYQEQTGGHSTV
CSN deneddyl inh: inhibitors of human CSN-mediated cullin deneddylation | 360,000 compounds, 0.38% hits | Purified CSN, SCF-Nedd8-OG deneddylation, fluorescence polarization | AID 651999 | Q92905 | inhibition, % at 12.5 µM;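 active = pattern-corrected inhibition above about 35%, with an unprinted fluorescence ratio check between 0.5 and 1.5, limit read from the data, passing the limit was not always enough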;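 also: 0% = enzyme with substrate and 100% = substrate without enzyme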
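Assay system: HEK293T-derived human Csn5 enzyme; quantity: 0.24 nM enzyme; medium: Tris/NaCl/DTT buffer, pH 7.5; also added: substrate SCFSkp2-Nedd8OG, 10 nM; doses: 12.5 µM compound; schedule: 90 min reaction at room temperature; signal: FP; read-out: % inhibition of substrate cleavage by Csn5; benchmarks: substrate-only high control, full reaction low control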
Scp1 inh: inhibitors of human Scp-1 phosphatase; Q9GZU7; Recombinant Scp1, phosphopeptide, malachite green phosphate absorbance; 340,000 compounds, 0.88% hits; inhibition, % at 20 µM;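 active = inhibition above about 50% at 20 µM, limit read from the data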;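 also: plate controls were DMSO wells with enzyme for no effect and wells lacking enzyme for full effect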
Target sequence (Q9GZU7 76-261 limits assumed): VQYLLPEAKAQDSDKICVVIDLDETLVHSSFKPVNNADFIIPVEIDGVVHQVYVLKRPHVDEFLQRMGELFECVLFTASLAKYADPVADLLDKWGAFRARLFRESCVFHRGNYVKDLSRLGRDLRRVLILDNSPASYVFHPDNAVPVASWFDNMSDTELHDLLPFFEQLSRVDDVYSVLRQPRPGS
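Test system: SCP-1 phosphatase catalytic domain, residues 76-261 | Compound dosing: One concentration, 20 µM, with 1.0% DMSO | Schedule: 45 min room-temperature reaction, 5 min colour, 30 min stabiliser | Detection: Absorbance at 630 nm | Read-out basis: % inhibition of SCP-1 phosphate liberation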
LMPTP inh: blocks human LMPTP phosphatase. inhibition, % at 20 µM. P24666. recombinant LMPTP-A, OMFP fluorogenic substrate, fluorescence intensity. 360,000 compounds, 0.22% hits;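 active = compounds that cut the enzyme signal by at least half of the control window in the single-dose screen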;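 also: plate controls were DMSO wells with enzyme plus substrate for no effect and substrate without enzyme for full effect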
Target sequence (P24666 whole entry, looked up): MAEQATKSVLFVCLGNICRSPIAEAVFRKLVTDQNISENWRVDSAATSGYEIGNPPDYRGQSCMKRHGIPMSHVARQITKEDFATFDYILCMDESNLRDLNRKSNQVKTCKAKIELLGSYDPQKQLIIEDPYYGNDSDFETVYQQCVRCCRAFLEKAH
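Test system – LMPTP-A enzyme · Amount – LMPTP-A at 0.625 nM final in the reaction · Buffer or medium – Bis-Tris pH 6.0, DTT, detergent · Reagent – OMFP 400 µM · Doses – single 20 µM dose · Schedule – reaction 50 min, room temperature, dark · Detection – fluorescence intensity of OMFP turnover product · Evaluation – percent inhibition versus substrate-only and uninhibited controls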
An asterisk follows results filed as active; nt = no result shown; ! = a repeat was not active. Hits are enriched below; roughly 2% of the tested compounds scored in any of these assays.

SMILES	DNMT1 inh	STEP inh	SUMO1 PPI mod	CSN deneddyl inh	Scp1 inh	LMPTP inh
COc1ccc(C(=O)N/N=C(\C)c2ccc(NC(=O)Cc3ccccc3)cc2)c(OC)c1	5	1	47*	3	-2	0
CN(C)CCNS(=O)(=O)c1ccc2c3c(cccc13)C(=O)N2	2	2	-19	2	-2	9
O=C(COC(=O)Cc1ccc(F)cc1)Nc1ccc2[nH]c(=O)[nH]c2c1	-2	0	74*	-1	-4	0
CC[C@]12c3[nH]c4ccc(Cl)cc4c3CCN1C(=O)[C@@H](CC(=O)NCCN1CCOCC1)C[C@@H]2C(=O)N1CCN(C(=O)c2ccco2)CC1	6	2	4	95*	-4	-8
CC(Nc1nc(-c2ccccc2O)nc2ccccc12)c1ccccc1 (stereo not drawn)	-9	1	-3	5	10	6
CN(C)c1ccc(C=c2c3ccccc3n3c2cc(-c2ccc(Cl)cc2)[n+]3C)cc1	35	4	-112	18	7	52*
CC(=O)c1c(C)[nH]c(C(=O)COC(=O)COc2ccccc2F)c1C	-1	0	0	-8	-10	-1
O=[N+]([O-])c1cccc2c(S(=O)(=O)N3CCCCC3)cccc12	0	3	-34	1	-6	1
O=C(Oc1ccccc1Cl)C1CCN(C(=O)c2ccc(F)cc2)CC1	0	-1	1	3	-2	0
CC(OC(=O)/C(C#N)=C/c1ccc(N(C)C)cc1)C(=O)NCc1ccco1 (stereo not drawn)	61*	-2	-6	15	nt	2
Cc1ccccc1P(=O)(c1ccccc1)c1ccccc1C	-1	-3	44*	-2	nt	-2
CCOc1ccc2nc(NC3=NC(C)(C)C=C(C)N3)nc(C)c2c1	-3	3	-10	5	-1	8
O=C(Nc1ccc2c(c1)C(=O)NC2=O)c1ccc2ncsc2c1	-1	-4	42*	5	-10	0
Cc1cccc(NC(=O)CSc2nnc(-c3ccco3)c(-c3ccco3)n2)c1	35	3	11	25	39	11
O=C(CCCN1C(=O)/C(=C/c2cccs2)SC1=S)Nc1cc([N+](=O)[O-])ccc1O	-1	1	-3	2	-5	0
O=C1c2ccc3c4c(ccc(c24)C(=O)N1c1ccc(O)cc1)C(=O)N(c1ccc(O)cc1)C3=O	13	0	88*	3	3	5
N#C/C(=C\c1ccc(-c2ccc(C(=O)O)cc2)o1)C(=O)Nc1ccc(F)cc1	46	6	3	16	69*	7
O=C(OCCNc1ccc(C(F)(F)F)cc1[N+](=O)[O-])c1cc2ccccc2oc1=O	0	2	-2	95*	-10	4
CC1CCCCC1NC(=O)Cn1cnc2sccc2c1=O (stereo not drawn)	2	-3	-1	-2	-3	-1
CCS(=O)(=O)N1N=C(c2cccc(NS(C)(=O)=O)c2)CC1c1ccc(C)cc1 (stereo not drawn)	-4	-4	-2	73*	-11	-2
CC(C)C[C@@H](CNCC(=O)[C@H](CC(=O)O)NC(=O)c1[nH]cnc1C(=O)N[C@H](CN)CC(C)C)NC(=O)c1nc[nH]c1C(=O)N[C@@H](Cc1ccccc1)C(=O)O	7	-1	48*	4	-2	-2
CCCCn1c(N)c(-c2nc3ccccc3s2)c2c([N+](=O)[O-])nn(C)c(=O)c21	-14	3	-4	1	3	1
CCC(C)C(NC(=O)c1ccccc1)C(=O)Nc1ccc(S(=O)(=O)Nc2cc(C)nc(C)n2)cc1 (stereo not drawn)	1	-1	9	-2	5	0
C#CCOc1coc(COC(=O)c2ccccc2)cc1=O	1	2	-2	0	-5	-3
CCOc1ccc(N(CC(=O)N2CCCCC2)S(=O)(=O)c2ccc(Cl)cc2)cc1	-1	1	1	-6	-6	1
O=C(CN1C(=O)S/C(=C\c2ccc(F)cc2)C1=O)Nc1cccc(S(=O)(=O)NCc2ccco2)c1	-16	-2	-14	8	-9	4
O=C(C1=C(O)C(=O)N(c2ncccn2)C1c1ccc(Cl)c(Cl)c1)c1ccco1 (stereo not drawn)	14	2	-3	48*	1	3

High-throughput results: PubChem BioAssay, Sanford-Burnham Center for Chemical Genomics
